Assay [1] has as its target Neuronal acetylcholine receptor subunit alpha-7 (Rattus norvegicus, UniProt Q05941). Put plainly: Displacement of [125I]iodoMLA from alpha-7 nAChR in rat cerebral cortex. It counts as tissue-based. In general terms: Displacement assays read how much labelled ligand stays bound in the presence of the test substance.
The test system of assay [2] is Mus musculus. The assay is described as follows: Antinociceptive activity in acute pain mouse model at 10 mg/kg, sc by tail flick method. It counts as functional. The note with it: route subcutaneous. The method, boiled down: (§1)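 Mice, tail-flick assay: heat lamp aimed at the tail, with latency to flick recorded. Each mouse's baseline (2–4 s) was taken before treatment, and test latency was taken after sc dosing. Response was expressed as %MPE = [(test−control)/(maximum latency−control)×100]. ED50 values are reported with confidence limits, or as percent effect at the individual dose.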
For orientation: Thermal pain tests record how soon the animal reacts.

The subject of assay [3] is Mus musculus. The assay is described as follows: Inhibition of nicotine-induced antinociception in acute pain mouse model at 10 ug/kg, sc by tail flick method. It counts as functional. On the set-up: scale not given: the % may be the effect or the level left.
Assay [4] deals with Mus musculus. Put plainly: Antinociceptive activity in acute pain mouse model at 10 mg/kg, sc by hot plate method. It counts as functional. The note with it: route subcutaneous. In short, it runs like this:
(§2)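 Mice were placed in a 10-cm glass cylinder on a hot plate held at 55.0 °C. Two control latencies, at least 10 min apart, were taken per mouse (normal 8–12 s). The endpoint was a jump or paw lick, and animals were tested 5 min after sc injection. Response was expressed as %MPE from test, control and maximum latencies. ED50 values are given with confidence limits, or as percent effect at a dose.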

The test system of assay [5] is Mus musculus. Put plainly: Inhibition of nicotine-induced antinociception in acute pain mouse model at 10 ug/kg, sc by hot plate method. It counts as functional. On the set-up: scale not given: the % may be the effect or the level left.
In assay [6] the test system is Mus musculus. Put plainly: […] in mouse assessed as inhibition of nicotin induced hypothermia at 10 mg/kg, sc. The assay is classed as functional. On the set-up: scale not given: the % may be the effect or the level left. The note with it: route subcutaneous.
For assay [7], the system named is Mus musculus. The assay is described as follows: Effect on rectal temperature in mouse at 10 mg/kg, sc. The note with it: route subcutaneous. It counts as functional. The method, boiled down: (§3)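 Rectal temperature was read with a thermistor probe inserted 24 mm, just before and at several times after sc saline or analog. The pre/post difference was calculated per mouse. Laboratory ambient temperature was 21–24 °C.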

Assay [8] concerns Mus musculus. The assay is described as follows: Effect on locomotor activity in sc dosed mouse assessed as spontaneous activity. It counts as functional. In short, it runs like this:
(§4)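 Mice were placed in individual photocell activity cages 5 min after sc saline (0.9%) or analog. Photobeam interruptions (two banks of eight cells) were counted over the next 10 min. Data are the number of interruptions, and ED50 is reported with confidence limits or as percent effect at a dose.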

The target in assay [9] is Neuronal acetylcholine receptor; alpha4/beta2 (Rattus norvegicus, UniProt P09483+P12390). Put plainly: Displacement of [3H]epibatidine from alpha-4-beta-2 nAChR in rat cerebral cortex. The assay is classed as tissue-based.
Neuronal acetylcholine receptor; alpha4/beta2, sequence (P09483 whole entry): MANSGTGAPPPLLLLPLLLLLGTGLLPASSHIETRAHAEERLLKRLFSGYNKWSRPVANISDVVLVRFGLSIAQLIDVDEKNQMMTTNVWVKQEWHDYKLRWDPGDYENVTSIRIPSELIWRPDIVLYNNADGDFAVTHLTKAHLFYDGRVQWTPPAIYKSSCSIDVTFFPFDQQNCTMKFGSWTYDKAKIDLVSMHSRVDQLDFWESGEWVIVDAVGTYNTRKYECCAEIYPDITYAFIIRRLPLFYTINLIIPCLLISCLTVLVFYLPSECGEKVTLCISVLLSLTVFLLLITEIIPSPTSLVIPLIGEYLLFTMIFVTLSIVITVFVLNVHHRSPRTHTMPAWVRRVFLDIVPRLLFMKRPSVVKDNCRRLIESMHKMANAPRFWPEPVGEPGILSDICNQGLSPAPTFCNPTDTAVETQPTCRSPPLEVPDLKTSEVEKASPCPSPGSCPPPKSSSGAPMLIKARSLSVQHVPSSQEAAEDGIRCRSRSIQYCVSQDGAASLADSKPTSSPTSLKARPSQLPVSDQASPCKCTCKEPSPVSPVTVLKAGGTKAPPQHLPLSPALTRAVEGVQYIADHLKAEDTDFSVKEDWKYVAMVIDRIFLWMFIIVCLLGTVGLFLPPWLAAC
Neuronal acetylcholine receptor; alpha4/beta2, sequence (P12390 whole entry): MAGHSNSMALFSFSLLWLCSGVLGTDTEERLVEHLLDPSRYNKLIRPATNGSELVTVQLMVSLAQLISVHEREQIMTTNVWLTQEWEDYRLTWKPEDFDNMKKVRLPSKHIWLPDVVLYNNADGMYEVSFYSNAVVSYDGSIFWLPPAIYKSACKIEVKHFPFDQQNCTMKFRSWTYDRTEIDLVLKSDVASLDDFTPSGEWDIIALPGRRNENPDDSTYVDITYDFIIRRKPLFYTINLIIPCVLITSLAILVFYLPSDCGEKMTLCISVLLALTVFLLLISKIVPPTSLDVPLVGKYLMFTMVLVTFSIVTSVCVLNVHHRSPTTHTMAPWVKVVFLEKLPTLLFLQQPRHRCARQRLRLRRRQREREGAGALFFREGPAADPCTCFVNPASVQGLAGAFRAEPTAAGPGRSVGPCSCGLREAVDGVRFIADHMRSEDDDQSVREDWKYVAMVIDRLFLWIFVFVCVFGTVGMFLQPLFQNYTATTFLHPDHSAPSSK
Assay [10] concerns Mus musculus. Put plainly: Inhibition of nicotine-induced antinociception in sc dosed acute pain mouse model by tail flick method. It counts as functional.
Assay [11] relates to Mus musculus. The assay is described as follows: Inhibition of nicotine-induced antinociception in acute pain mouse model at 2000 ug/kg, sc by hot plate method. It counts as functional. On the set-up: scale not given: the % may be the effect or the level left.
Assay [12] concerns Mus musculus. Put plainly: Effect on rectal temperature in mouse at 20 mg/kg, sc. The note with it: route subcutaneous. It counts as functional. In short, it runs like this: as §3
The test system of assay [13] is Mus musculus. Put plainly: Effect on locomotor activity in mouse assessed as spontaneous activity at 10 mg/kg, sc. It counts as functional. The note with it: route subcutaneous. In short, it runs like this:
as §4

Assay [14] has as its system Mus musculus. Put plainly: Effect on rectal temperature in mouse at 1000 […], sc. It counts as functional. The note with it: route subcutaneous. In short, it runs like this:
as §3

Assay [15] concerns Mus musculus. Put plainly: Inhibition of nicotine-induced antinociception in sc dosed acute pain mouse model by hot plate method. The assay is classed as functional.
In assay [16] the test system is Mus musculus. The assay is described as follows: Effect on rectal temperature in mouse at 5000 […], sc. The note with it: route subcutaneous. It counts as functional. The method, boiled down: as §3
The test system of assay [17] is Mus musculus. The assay is described as follows: Antinociceptive activity in acute pain mouse model at 15 mg/kg, sc by hot plate method. It counts as functional. The note with it: route subcutaneous. The method, boiled down:
as §2

The subject of assay [18] is Mus musculus. The assay is described as follows: Antinociceptive activity in acute pain mouse model at 20 mg/kg, sc by tail flick method. It counts as functional. To be noted: route subcutaneous. In short, it runs like this:
as §1

Assay [19] concerns Mus musculus. The assay is described as follows: Antinociceptive activity in acute pain mouse model at 20 mg/kg, sc by hot plate method. It counts as functional. The note with it: route subcutaneous. The method, boiled down: as §2
The subject of assay [20] is Mus musculus. Put plainly: Effect on rectal temperature in mouse at 2000 […], sc. It counts as functional. The note with it: route subcutaneous. In short, it runs like this: as §3
The subject of assay [21] is Mus musculus. Put plainly: Agonist activity in sc dosed mouse assessed as induction of hypothermia.
Assay [22] has as its system Mus musculus. The assay is described as follows: Inhibition of nicotine-induced antinociception in acute pain mouse model at 100 ug/kg, sc by hot plate method. It counts as functional. Further details: scale not given: the % may be the effect or the level left.
Assay [23] has as its system Mus musculus. Put plainly: Effect on rectal temperature in mouse at 100 […], sc. The note with it: route subcutaneous. It counts as functional. In short, it runs like this:
as §3

The subject of assay [24] is Mus musculus. The assay is described as follows: Inhibition of nicotine-induced antinociception in acute pain mouse model at 1000 ug/kg, sc by hot plate method. It counts as functional. Further details: scale not given: the % may be the effect or the level left.
The test system of assay [25] is Mus musculus. Put plainly: […] in mouse assessed as inhibition of nicotin induced hypothermia at 20 mg/kg, sc. The assay is classed as functional. Further details: scale not given: the % may be the effect or the level left. To be noted: route subcutaneous.
The subject of assay [26] is Mus musculus. Put plainly: Antinociceptive activity in sc dosed acute pain mouse model by tail flick method. It counts as functional. The method, boiled down: as §1
The subject of assay [27] is Mus musculus. The assay is described as follows: Antinociceptive activity in sc dosed in acute pain mouse model by hot plate method. It counts as functional. In short, it runs like this: as §2

Neuronal acetylcholine receptor subunit alpha-7, sequence (Q05941 whole entry): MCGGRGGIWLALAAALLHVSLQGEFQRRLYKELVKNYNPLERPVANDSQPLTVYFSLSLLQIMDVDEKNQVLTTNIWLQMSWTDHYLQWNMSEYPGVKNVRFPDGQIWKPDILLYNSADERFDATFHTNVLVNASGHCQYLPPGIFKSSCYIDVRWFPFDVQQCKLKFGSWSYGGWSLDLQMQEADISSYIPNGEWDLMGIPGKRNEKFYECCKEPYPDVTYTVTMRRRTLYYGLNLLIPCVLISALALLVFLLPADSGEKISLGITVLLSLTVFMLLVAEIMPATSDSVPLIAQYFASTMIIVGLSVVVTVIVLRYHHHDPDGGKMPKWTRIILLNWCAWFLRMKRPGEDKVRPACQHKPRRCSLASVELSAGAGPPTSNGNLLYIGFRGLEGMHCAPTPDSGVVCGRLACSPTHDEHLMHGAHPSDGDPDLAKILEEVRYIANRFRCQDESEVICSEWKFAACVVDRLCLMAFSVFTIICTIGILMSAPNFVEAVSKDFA

On to `COc1cccc(-c2cncc(C3CC4CCC3N4)c2)c1.Cl.Cl` (racemic), for which the Ki (commonly a dissociation constant, usually derived from enzyme kinetics or from competition with a known ligand) in [1] is > 2000 nM. In addition, the Activity in assay [2] was determined as 1%; in assay [3], 0%; in [4] it was 20%; in assay [5], 0%; in assay [6], 0%; in assay [7], 0%. Moreover, the median effective dose (ED50) (commonly the midpoint of the dose-response relation) in [8] came to 2.9 mg/kg.

As to `Cl.Nc1ccc(-c2cncc(C3CC4CCC3N4)c2)cc1` (racemic), the values for the Ki in [9] and in assay [1] were 0.34 nM and > 2000 nM, respectively. For the same compound, the Activity in assay [2] worked out at 6%; in [4], 10%; in [11], 45%; in [6], 0%; in assay [12], 0%; in [13] it was 15%. In [10], this compound showed an AD50 of 1 µg/kg.

Compound `Cl.Fc1ncc(C2CC3CCC2N3)cc1-c1ccc(Cl)cc1` (racemic) showed an inhibition constant (Ki) in assay [9] of 0.044 nM. In addition, the AD50 in assay [10] came to 0.3 µg/kg; in [15], 260 µg/kg. Besides, the Activity in assay [4] worked out at 7%; in assay [14], 0%; in assay [13], 5%.

Regarding `Cl.Nc1cccc(-c2cc(C3CC4CCC3N4)cnc2F)c1` (racemic), the AD50 is 9 µg/kg in [10] and 820 µg/kg in assay [15]. The figures for the Activity in assay [4] and in assay [16] were 4% and 5%, respectively.

Consider `Cl.Fc1ncc(C2CC3CCC2N3)cc1-c1ccccc1` (racemic), for which the Ki in [1] is > 2000 nM. Further, the AD50 in assay [10] came to 500 µg/kg; in assay [15], 1200 µg/kg. This compound also had an Activity in [17] of 4%.

With `Cl.Cl.O=[N+]([O-])c1cccc(-c2cncc(C3CC4CCC3N4)c2)c1` (racemic), the Ki is 0.17 nM in [9] and > 2000 nM in assay [1]. The values for the Activity in [18], in assay [19] and in assay [20] were 5%, 21% and 0%, respectively. For the same compound, the results for the ED50 in assay [8] and in [21] were 2.5 mg/kg and 37.6 mg/kg, respectively.

`Cl.Cl.O=[N+]([O-])c1ccc(-c2cncc(C3CC4CCC3N4)c2)cc1` (racemic): the values for the Ki in assay [9] and in assay [1] were 0.34 nM and > 2000 nM, respectively. Further, the Activity amounted to 1% in assay [2], 26% in assay [4], 10% in [22] and 0% in assay [23]. This compound came in with an AD50 in [10] of 47 µg/kg. In addition, the results for the ED50 in assay [8] and in [21] were 0.66 mg/kg and 2.9 mg/kg, respectively.

`Cl.Cl.Cl.Clc1cccc(-c2cncc(C3CC4CCC3N4)c2)c1` (racemic): the Ki is 0.17 nM in assay [9] and > 2000 nM in assay [1]. For the same compound, the Activity is 1% in assay [18]; 10% in [19]; 0% in assay [24]; 0% in assay [25]; 0% in assay [14]. In [10], the AD50 was determined as 0.01 µg/kg. Also, in assay [8], the ED50 is 3.8 mg/kg.

In the case of `Cl.Nc1cccc(-c2cncc(C3CC4CCC3N4)c2)c1` (racemic), the inhibition constant (Ki) in assay [9] was 1.16 nM; in assay [1], > 2000 nM. The ED50 in [26] is 6 µg/kg; in assay [27] it was 0.65 mg/kg; in assay [8], 1.5 mg/kg; in assay [21], 3.8 mg/kg.

`c1cncc(C2CC3CCC2N3)c1` (stereo not drawn) [DESCHLOROEPIBATIDINE] came in with an ED50 in [26] of 2 µg/kg.

`Cl.Nc1ccc(-c2cc(C3CC4CCC3N4)cnc2F)cc1` (racemic): the Ki in assay [9] is 0.095 nM. Also, the AD50 in assay [10] worked out at 5 µg/kg; in [15], 1800 µg/kg. The Activity is reported as 10% in [4] and 0% in assay [16].

The values above are taken from ChEMBL document CHEMBL1143907, “Synthesis, nicotinic acetylcholine receptor binding, and pharmacological properties of 3'-(substituted phenyl)deschloroepibatidine analogs” (Bioorg Med Chem, 2008).
